Experimental data from PMC10078363 (Journal of Pineal Research, 2022).
Like-named read-outs stand apart in the source and are kept apart here.

Key:
murine Abcg2 [1] = molecular target: T1, murine Abcg2 (Mus musculus, UniProt Q7TMS5); type: in vivo, mice; settings: 30 min after i.v. melatonin 10 mg/kg
T1 sequence (Q7TMS5 1-657): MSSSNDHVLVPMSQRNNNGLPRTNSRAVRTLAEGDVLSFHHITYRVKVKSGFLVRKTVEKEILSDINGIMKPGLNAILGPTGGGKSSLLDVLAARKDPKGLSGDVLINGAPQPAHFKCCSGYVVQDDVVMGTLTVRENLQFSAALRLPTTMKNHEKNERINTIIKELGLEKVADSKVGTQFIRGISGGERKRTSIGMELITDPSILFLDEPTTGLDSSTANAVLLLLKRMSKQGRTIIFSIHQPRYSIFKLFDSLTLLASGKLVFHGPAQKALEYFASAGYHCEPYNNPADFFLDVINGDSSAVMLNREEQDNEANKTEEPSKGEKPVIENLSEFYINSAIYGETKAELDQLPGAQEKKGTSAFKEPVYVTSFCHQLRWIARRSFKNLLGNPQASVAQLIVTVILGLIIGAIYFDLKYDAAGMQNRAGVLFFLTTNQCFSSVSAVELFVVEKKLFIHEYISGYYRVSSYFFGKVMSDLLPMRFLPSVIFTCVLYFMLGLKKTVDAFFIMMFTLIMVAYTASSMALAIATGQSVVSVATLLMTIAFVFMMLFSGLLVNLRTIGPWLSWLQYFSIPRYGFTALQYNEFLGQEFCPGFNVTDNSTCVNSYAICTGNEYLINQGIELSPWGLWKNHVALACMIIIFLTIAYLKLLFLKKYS

[2] = Transepithelial transport assay in parental MDCK‐II cells; type: in vitro ADME, canine; settings: dog, with Ko143 1 µM
Procedure, shortened: (§1)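 MDCK-II monolayers, parental or transduced with an ABCG2 variant, in Hanks' balanced salt solution with 25 mM HEPES. Both sides are refreshed with or without Ko143 (1 µM). Test compound (8–10 µM) is added to one side, and the opposite side is sampled at 1, 2, 3 and 4 h. Analysis is by HPLC-UV at 310 nm. Ratio is apically directed % over basolaterally directed % at 4 h; n ≥ 3, mean ± SD.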

murine Abcg2 [3] = molecular target: T1, murine Abcg2; assay: Transepithelial transport assay in MDCK‐II cells transduced with murine Abcg2; type: in vitro ADME; settings: mAbcg2 MDCK‐II, +Ko143 (1 µM); Mel 10 µM, 6‐SO‐Mel 8 µM, 6‐OH‐Mel 10 µM
Procedure, shortened: as §1

ovine ABCG2 = assay: Transepithelial transport assay in MDCK‐II cells transduced with ovine ABCG2; type: in vitro ADME; settings: oABCG2 MDCK‐II, +Ko143 (1 µM); Mel 10 µM, 6‐SO‐Mel 8 µM, 6‐OH‐Mel 10 µM
Procedure, shortened: as §1

human ABCG2 = assay: Transepithelial transport assay in MDCK‐II cells transduced with human ABCG2; type: in vitro ADME; settings: with Ko143 1 µM
Procedure, shortened: as §1

murine Abcg2 [4] = type: in vivo; settings: male, FVB/N, mouse, plasma, oral, 10 mg/kg body weight, Abcg2−/− male mice, 1 h after oral melatonin 10 mg/kg
Procedure, shortened: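 Male Abcg2−/− and wild-type mice (FVB/N background, n = 8) are dosed orally in the morning with 10 mg/kg melatonin in 10% ethanol/40% PEG/50% saline. Plasma and tissues are taken at 1 h. Samples are precipitated with acetonitrile, then a melatonin-d4 internal standard is added. Analysis is LC-MS/MS on C18 with a water/methanol gradient (1 mM ammonium formate, 0.01% formic acid). Hydroxylated metabolites are reported as arbitrary units. Groups are compared by t-test or Mann–Whitney.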

murine Abcg2 [5] = type: in vivo, mice; settings: female, FVB/N, mouse, intravenous, 10 mg/kg body weight, Abcg2−/− lactating female mice, 30 min after i.v. melatonin 10 mg/kg
[6] = wild‐type lactating female mice

## COc1ccc2[nH]c(O)c(CCNC(C)=O)c2c1 [2‐OH‐Mel, 2‐hydroxymelatonin]
Murine Abcg2 [1]; Abcg2−/− lactating female mice
  Milk levels (relative abundance): 1.42 ± 0.66 arbitrary units
  Milk to plasma ratio (relative abundance): 1.75 ± 0.29 arbitrary units
Murine Abcg2 [1]; lactating female mice
  Fold higher milk concentration/levels in wild‐type compared with Abcg2−/−: around twofold
  Fold higher milk to plasma ratio in wild‐type compared with Abcg2−/−: around twofold
Murine Abcg2 [1]; [6]
  Milk levels (relative abundance): 2.90 ± 1.24 arbitrary units
  Milk to plasma ratio (relative abundance): 3.68 ± 1.34 arbitrary units

## COc1ccc2[nH]cc(CCNC(C)=O)c2c1 [melatonin]
[2]
  efflux ratio at 4 h: 1.05 ± 0.06
Murine Abcg2 [3]
  Relative efflux transport ratio (basal to apical % / apical to basal %) at 4 h: 1.00 ± 0.06
Ovine ABCG2
  Relative efflux transport ratio (basal to apical % / apical to basal %) at 4 h: 0.99 ± 0.11
Human ABCG2
  efflux ratio at 4 h: 1.02 ± 0.07
Murine Abcg2 [4]
  concentration at 1 h: 9.39 ± 4.59 ng/mL
Murine Abcg2 [1]; lactating female mice
  Fold higher milk concentration/levels in wild‐type compared with Abcg2−/−: almost twofold
Murine Abcg2 [5]; milk, Milk concentration
  concentration at 30 min: 6.34 ± 3.87 µg/mL
Murine Abcg2 [5]; milk, Milk to plasma ratio
  Kp at 30 min: 0.02 ± 0.01
Murine Abcg2 [5]; plasma, Plasma concentration
  concentration at 30 min: 288 ± 89.3 µg/mL
